This is an account of results in ChEMBL document CHEMBL4627371, “Discovery of novel heat shock protein (Hsp90) inhibitors based on luminespib with potent antitumor activity” (Bioorg Med Chem Lett, 2020).

Data set [1] relates to HCT-116. As to the kind of experiment: Cytotoxicity against human HCT116 cells assessed as cell growth inhibition. It counts as functional, cell-based.
Data set [2] has as its target T1, Heat shock protein HSP90 (Homo sapiens, UniProt P07900+P08238). The data set can be described thus: Inhibition of HSP90 ATPase activity (unknown origin). It counts as protein assay.
In data set [3] the target is T1, Heat shock protein HSP90. The data set can be described thus: Inhibition of HSP90 (unknown origin) assessed as HER2 degradation by cell-based assay.
In data set [4] the test system is A2780. As to the kind of experiment: Cytotoxicity against human A2780 cells assessed as cell growth inhibition. The class given is functional, cell-based.
Data set [5] can be described thus: Toxicity in BALB/c nu/nu mouse xenografted with human A2780 cells assessed as effect on body weight at 50 mg/kg, iv administered 3 times a week for 2 weeks starting from 5 to 6 days post tumor inoculation. To be noted: in vivo. It counts as organism-based. In short, it runs like this:
(§1)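 Human A2780 ovarian adenocarcinoma cells were cultured and implanted into BALB/c-nu/nude mice, n = 6 per group. Tumor size and volume were measured 5 or 6 days later. Compounds were suspended in 1% carboxymethyl cellulose and given intravenously. Deaths and body weight were monitored. Tumor growth inhibition = [1 − (mean treated tumor volume)/(mean control tumor volume)] × 100%.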

The subject of data set [6] is A2780. As to the kind of experiment: Antitumor activity against human A2780 cells xenografted in BALB/c nu/nu mouse assessed as tumor growth inhibition at 50 mg/kg, iv administered 3 times a week for 2 weeks starting from 5 to 6 days post tumor inoculation relative to control. To be noted: read-out: TGI. It counts as functional. The procedure, abridged:
as §1

Data set [7] is described as follows: Toxicity in BALB/c nu/nu mouse xenografted with human A2780 cells assessed as mouse death at 50 mg/kg, iv administered 3 times a week for 2 weeks starting from 5 to 6 days post tumor inoculation. To be noted: in vivo. It counts as organism-based. The procedure, abridged:
as §1

`CCNC(=O)c1noc(-c2cc(C(C)C)c(O)cc2O)c1-c1cc(COCC(=O)OC)no1`: the IC50 in data set [1] worked out at 262 nM; in data set [2], 443 nM.
As to `CCNC(=O)c1noc(-c2cc(C(C)C)c(O)cc2O)c1-c1cc(CN)no1`, the IC50 in data set [3] was 171 nM; in data set [1], 84 nM; in data set [2], 674 nM.
For `CCNC(=O)c1noc(-c2cc(C(C)C)c(O)cc2O)c1-c1cc(CN2CCOCC2)no1`, the IC50 stood at 50 nM in data set [3], 28 nM in data set [1] and 595 nM in data set [2].
Regarding `CCNC(=O)c1noc(-c2cc(C(C)C)c(O)cc2O)c1-c1cnn(CC)c1`, the IC50 in data set [3] was 13 nM; in data set [1], 26 nM; in data set [4], 30 nM; in data set [2], 532 nM.
Consider `CCNC(=O)c1noc(-c2cc(C(C)C)c(O)cc2O)c1-c1cnn(C(C)C)c1`, for which the IC50 in data set [3] is 19 nM; in data set [1], 21 nM; in data set [4], 21 nM; in data set [2], 542 nM.
Turning to `CCCNCc1cc(-c2c(C(=O)NCC)noc2-c2cc(C(C)C)c(O)cc2O)on1`, the IC50 in data set [3] was found to be 24 nM; in data set [1] it was 117 nM; in data set [2], 465 nM.
In the case of `CCNC(=O)c1noc(-c2cc(C(C)C)c(O)cc2O)c1-c1cc(CN2CCN(C)CC2)no1`, the IC50 in data set [1] amounted to 340 nM; in data set [2], 572 nM.
Regarding `CCNC(=O)c1noc(-c2cc(C(C)C)c(O)cc2O)c1-c1cc(C(N)=O)no1`, the half-inhibitory concentration (IC50) is 52 nM in data set [3], 79 nM in data set [1], 15 nM in data set [4] and 657 nM in data set [2].
As for `CCNC(=O)c1noc(-c2cc(C(C)C)c(O)cc2O)c1-c1cc(CN2CCCCC2)no1`, the IC50 was 62 nM in data set [3], 93 nM in data set [1], 62 nM in data set [4] and 752 nM in data set [2].
Regarding `CCNC(=O)c1noc(-c2cc(C(C)C)c(O)cc2O)c1-c1cc(CN(C)C)no1`, the IC50 in data set [3] is 33 nM; in data set [1] it was 92 nM; in data set [4], 31 nM; in data set [2], 490 nM.
Take `CCNC(=O)c1noc(-c2cc(C(C)C)c(O)cc2O)c1-c1cc(COS(C)(=O)=O)no1`: the IC50 came to 400 nM in data set [1] and 476 nM in data set [2].
Regarding `CCNC(=O)c1noc(-c2cc(C(C)C)c(O)cc2O)c1-c1cc(CNCCO)no1`, the results for the IC50 in data set [1] and in data set [2] were 111 nM and 975 nM, respectively.
On to `CCNC(=O)c1noc(-c2cc(C(C)C)c(O)cc2O)c1-c1cc(CNC(C)=O)no1`, for which the IC50 in data set [3] turned out to be 71 nM; in data set [1], 167 nM; in data set [2], 500 nM.
On to `CCNC(=O)c1noc(-c2cc(C(C)C)c(O)cc2O)c1-c1cc(CN2CCCC2)no1`, for which the IC50 is 38 nM in data set [3], 51 nM in data set [1], 55 nM in data set [4] and 686 nM in data set [2].
Consider `CCNC(=O)c1noc(-c2cc(C(C)C)c(O)cc2O)c1-c1cc(CC#N)no1`, for which the IC50 in data set [1] was 79 nM; in data set [2], 470 nM.
For `CCNC(=O)c1noc(-c2cc(C(C)C)c(O)cc2O)c1-c1cc(CF)no1`, the IC50 was 27 nM in data set [3], 63 nM in data set [1], 28 nM in data set [4] and 410 nM in data set [2].
Regarding `CCCN(CCC)Cc1cc(-c2c(C(=O)NCC)noc2-c2cc(C(C)C)c(O)cc2O)on1`, the values for the IC50 in data set [3], in data set [1] and in data set [2] were 117 nM, 183 nM and 413 nM, respectively.
As to `CCNC(=O)c1noc(-c2cc(C(C)C)c(O)cc2O)c1-c1cc(C(=O)NC)no1`, the IC50 worked out at 24 nM in data set [3], 124 nM in data set [1], 100 nM in data set [4] and 489 nM in data set [2].
In the case of `CCNC(=O)c1noc(-c2cc(C(C)C)c(O)cc2O)c1-c1ccn(C(C)C)n1`, the IC50 in data set [3] is 14 nM; in data set [1], 19 nM; in data set [4] it was 45 nM; in data set [2], 543 nM. The Activity result in data set [5] and in data set [7] was “Non-Toxic” throughout. Besides, the inhibition in vivo at 50 mg/kg in data set [6] was 49.8%.
As for `CCNC(=O)c1noc(-c2cc(C(C)C)c(O)cc2O)c1-c1cc[nH]n1`, the IC50 in data set [3] is 45 nM; in data set [1], 36 nM; in data set [4] it was 33 nM; in data set [2], 524 nM. In addition, the Activity result in data set [5] and in data set [7] was “Non-Toxic” throughout. The inhibition in vivo at 50 mg/kg in data set [6] came out at 46.4%.
With `CCNC(=O)c1noc(-c2cc(C(C)C)c(O)cc2O)c1-c1cc(CNC)no1`, the IC50 in data set [1] came to 164 nM; in data set [2], 436 nM.
Turning to `CCNC(=O)c1noc(-c2cc(C(C)C)c(O)cc2O)c1-c1cc(CNC(C)C)no1`, the IC50 amounted to 18 nM in data set [3], 109 nM in data set [1], 38 nM in data set [4] and 521 nM in data set [2].
Take `CCNC(=O)c1noc(-c2cc(C(C)C)c(O)cc2O)c1-c1cc(C(=O)N2CCSCC2)no1`: the results for the IC50 in data set [4] and in data set [2] were 207 nM and 566 nM, respectively.
In the case of `CCNCc1cc(-c2c(C(=O)NCC)noc2-c2cc(C(C)C)c(O)cc2O)on1`, the IC50 in data set [3] was determined as 23 nM; in data set [1], 45 nM; in data set [4] it was 45 nM; in data set [2] it was 475 nM. Moreover, the Activity result in data set [5] and in data set [7] was “Non-Toxic” in each case. The inhibition in vivo at 50 mg/kg in data set [6] came out at 40.3%.
As for `CCNC(=O)c1noc(-c2cc(C(C)C)c(O)cc2O)c1-c1ccn(C)n1`, the IC50 in data set [3] was determined as 16 nM; in data set [1], 16 nM; in data set [4], 12 nM; in data set [2], 522 nM.
In the case of `CCNC(=O)c1noc(-c2cc(C(C)C)c(O)cc2O)c1-c1cnn(C)c1`, the half-inhibitory concentration (IC50) in data set [3] worked out at 19 nM; in data set [1] it was 41 nM; in data set [4], 20 nM; in data set [2], 482 nM.
On to `CCNC(=O)c1noc(-c2cc(C(C)C)c(O)cc2O)c1-c1ccn(CC)n1`, for which the IC50 in data set [3] was determined as 12 nM; in data set [1] it was 25 nM; in data set [4], 13 nM; in data set [2], 553 nM.
Take `CCNC(=O)c1noc(-c2cc(C(C)C)c(O)cc2O)c1-c1cc(C(=O)N2CCOCC2)no1`: the IC50 turned out to be 52 nM in data set [3], 60 nM in data set [1], 85 nM in data set [4] and 583 nM in data set [2].
As for `CCNC(=O)c1noc(-c2cc(C(C)C)c(O)cc2O)c1-c1cc(CNC(=O)CC)no1`, the results for the IC50 in data set [3], in data set [1] and in data set [2] were 50 nM, 78 nM and 382 nM, respectively.
Consider `CCNC(=O)c1noc(-c2cc(C(C)C)c(O)cc2O)c1-c1cc(COCC(N)=O)no1`, for which the IC50 in data set [3] is 50 nM; in data set [1], 97 nM; in data set [2], 452 nM.
In data set [2], `CCNC(=O)c1noc(-c2cc(C(C)C)c(O)cc2O)c1-c1cc(COCC(=O)O)no1` registered an IC50 of 1280 nM.
On to `CCNC(=O)c1noc(-c2cc(C(C)C)c(O)cc2O)c1-c1cc(C(=O)O)no1`, for which the IC50 in data set [4] was 20000 nM; in data set [2] it was 1870 nM.
Regarding `CCNC(=O)c1noc(-c2cc(C(C)C)c(O)cc2O)c1-c1cc(C(=O)OCC)no1`, the values for the IC50 in data set [4] and in data set [2] were 9000 nM and 447 nM, respectively.
In the case of `CCCn1ccc(-c2c(C(=O)NCC)noc2-c2cc(C(C)C)c(O)cc2O)n1`, the IC50 in data set [3] turned out to be 24 nM; in data set [1] it was 49 nM; in data set [4], 27 nM; in data set [2] it was 584 nM.
On the same counts, the results for `CCNC(=O)c1noc(-c2cc(C(C)C)c(O)cc2O)c1-c1cc(CN2CCSCC2)no1` are 38 nM, 67 nM, 64 nM and 440 nM.
Consider `C=CCNCc1cc(-c2c(C(=O)NCC)noc2-c2cc(C(C)C)c(O)cc2O)on1`, for which the values for the IC50 in data set [3] and in data set [2] were 67 nM and 435 nM, respectively.
For the molecule `CCNC(=O)c1noc(-c2cc(C(C)C)c(O)cc2O)c1-c1cc(CN(CC)CC)no1`, the half-maximal inhibitory concentration (IC50) in data set [3] was determined as 52 nM; in data set [1], 38 nM; in data set [4], 78 nM; in data set [2], 468 nM. Besides, the Activity entry in data set [5] and in data set [7] was “Non-Toxic” throughout. The inhibition in vivo at 50 mg/kg in data set [6] was 12.8%.
